Compound activity from PubChem.
Lipid droplet: modulators of hepatic lipid droplet formation; actives 0.4% (n = 240,000); inhibition, % at 6.5 µM; AML12 mouse hepatocytes, oleate lipid droplets, BODIPY imaging;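 active = lipid droplet intensity inhibited by at least 50%, with more than 500 cells counted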
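Material – mouse AML12 hepatocyte cell line, fixed after treatment · Compound dosing – one dose, 6.5 µM compound · Times – compound with oleate, overnight · Measured by – Image-based BODIPY and DAPI two-channel analysis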
Redox H2O2 prof: compounds producing H2O2 with reducing agent – biochemical, NIH compound library profiling, artefact control for MLSCN library redox annotation, primary screen. DTT-dependent redox cycling H2O2, phenol red/HRP absorbance; 100% = 100 µM peroxide control, 0% = buffer. activation, % at 10 µM. actives 0.03% (n = 200,000);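 active = activation of at least 50% relative to the plate's high and low controls in the primary single-dose screen; inactive = activation below 50%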;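 also: compound incubated with DTT at 0.8 mM final as the reducing agent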
MPTP block: blocks calcium-induced mitochondrial swelling; inhibition, % at 10 µM; actives 1.4% (n = 360,000); isolated mouse mitochondria, Ca2+ swelling absorbance, 30 min;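 active = inhibition of 50% or more, scaled per plate between neutral and stimulator controls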;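 also: 0% = DMSO wells given calcium and 100% = 1 mM EGTA wells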
T cruzi inh: blocks replication of Trypanosoma cruzi; T. cruzi beta-gal in NIH3T3, luminescence, 90 h; inhibition, % (test concentration not listed); actives 1.4% (n = 300,000);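 active = mean inhibition across valid replicates above about 55%, limit read from the data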;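 also: signal also drops with host cell toxicity which is not excluded here; 0% = plate median of DMSO wells and 100% = zero luminescence signal; higher percent means less beta-gal luminescence so fewer parasites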
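System: mouse NIH/3T3 fibroblasts infected with β-gal-expressing T. cruzi Tulahuen C4 / Input: NIH/3T3 cells, 5,000 per well / Buffer or medium: Low-serum DMEM with 2% FBS / Probe or stimulus: 5000 reporter trypomastigotes per well / Schedule: ≥90 h infection period, 3 h prior cell attachment / Measured by: GalScreen luminescence, 60 min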
L major viab: inhibitors of Leishmania major promastigote growth; Leishmania major promastigotes, resazurin fluorescence viability; inhibition, % at 10 µM; actives 9% (n = 200,000); in the data active = inhibition above about 50%;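 also: promastigotes grown with compound for 44 hours at 28 °C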
Lipid drop inh: hepatic lipid droplet formation inhibition, confirmed; shares compounds with Lipid droplet; AML12 mouse hepatocytes, BODIPY lipid droplet imaging; droplets induced with 100 µM oleic acid; inhibition, % at 5.2 µM; actives 65% (n = 870); AID 463183;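 active = inhibition of lipid droplet metric at least 50%, with more than 300 cells in each of four replicates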;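 also: plate controls were DMSO with oleic acid for no effect and 5 µM Triacsin-C for full effect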
AML12 tox img: toxic to AML12 mouse hepatocytes in counter-screen; shares compounds with Lipid droplet; DAPI nuclear morphology cytotoxicity imaging; stronger effect = higher value; cells fed 100 µM oleate overnight; z-score at 5 µM; actives 3% (n = 870); AID 463200; in the data active = z-score above about 6.3;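 also: compound exposure lasted overnight at 37 °C before fixation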
AML12 tox conf: confirmation of cytotoxicity in AML12 mouse hepatocytes; shares compounds with Lipid droplet; AML12 mouse hepatocyte viability, ATP luminescence; cells loaded with 100 µM oleic acid; cytotoxicity, % at 50 µM; 530 tested, under 10 active; AID 463219;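 active = cytotoxicity above 50% in each of four replicates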;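 also: compound exposure lasted overnight at 37 °C before the ATP read; 0% = DMSO-treated cells and 100% = wells with no cells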
* marks the source's active call; other numbers are inactive results; ? = inconclusive; nt = not tested or not shown. Many of the other results were omitted from the sample, so hits are more common in it than they were.

SMILES | Lipid droplet | Redox H2O2 prof | MPTP block | T cruzi inh | L major viab | Lipid drop inh | AML12 tox img | others
C=CCNC(=S)Nc1cc(S(=O)(=O)N2CCOCC2)ccc1-n1cncn1 | 118.9* | 0.3 | -1.5 | -8.2 | 33.2 | -6.7 | -0.263
O=S1(=O)N=C(Oc2cccc3ccccc23)c2ccccc21 | 65.8* | 2.7 | 3.5 | 8.5 | 39.9 | 22.8 | -0.318
Cc1cc2ccccc2n2c(SCC(=O)Nc3ccc(S(=O)(=O)N4CCCCC4)cc3)nnc12 | -14.7 | 0.0 | -1.4 | 14.5 | 4.5 | nt | nt
O=S(=O)(Nc1nc2ccccc2[nH]1)c1ccccc1 | nt | 2.5 | 0.0 | 9.0 | 15.3 | nt | nt
CCOc1ccc(CCNC(=O)Cn2cccc2C(=O)c2ccccc2C)cc1OCC | 100.7* | 0.4 | 1.6 | 38.8 | 60.7* | 109.1* | 0.288 | AML12 tox conf=16.1
O=C(COC(=O)CC1CC2CCC1C2)Nc1cccc(S(=O)(=O)NC2=NCCCCC2)c1 (stereo unspecified) | -17.1 | -0.5 | 2.5 | 2.1 | 7.6 | nt | nt
CCOc1ccc(CCNC(=O)CSc2cc(=O)n(CC)c3ccccc23)cc1OCC | 93.3* | -0.2 | 0.6 | -2.3 | 2.8 | 105.1* | -0.186 | AML12 tox conf=13.9
FC(F)Oc1ccc(-c2csc(NNC3=NCCCCC3)n2)cc1 | 94.9* | -2.2 | 0.2 | ? | 12.6 | 114.6* | 0.878 | AML12 tox conf=25.1
CCOc1ccc(CCNC(=O)CSc2cc(=O)n(C)c3cc(Cl)ccc23)cc1OCC | 77.9* | 0.5 | -0.2 | 27.5 | 1.2 | 77.8* | -0.282 | AML12 tox conf=-1.3
N#CCCn1cc(C(=O)N2CCCCC2)c(-c2ccc([N+](=O)[O-])cc2)n1 | 3.5 | -0.6 | -0.5 | -9.1 | -1.6 | nt | nt
CN(C1=C(N2CCCCC2)C(=O)c2ccccc2C1=O)c1ccccc1 | 78.7* | 0.2 | 1.5 | 39.8 | 64.7* | 113.5* | 0.756 | AML12 tox conf=11.4
COc1ccccc1N=Nc1c(C)[nH]n(-c2ccccc2)c1=O | 56.3* | nt | 2.2 | 11.9 | nt | 3.8 | 0.0293
O=[N+]([O-])c1ccc(-[n+]2nc(-c3ccccc3)nn2-c2ccccc2)cc1 | 86.6* | nt | 3.2 | 45.6 | nt | 114.7* | -0.741 | AML12 tox conf=11.6
COc1ccc(N=C2C(=Nc3ccc(OC)cc3)N(c3ccc(N(C)C)cc3)C(=S)N2c2ccc(OC)cc2)cc1 | 65.3* | 2.4 | 2.6 | 38.6 | 5.9 | 15.2 | 1.84
COc1ccc(NC(=S)N2CCN(Cc3ccccc3)CC2)cc1 | 5.1 | -0.4 | 1.6 | -2.5 | 2.7 | nt | nt
COc1ccc(F)cc1CN1CCN(c2ncnc3scc(-c4ccccc4)c23)CC1 | 56.2* | nt | 1.3 | -17.2 | nt | -3.3 | 0.651
Cc1cc(C)nc(SC2=CS(=O)(=O)c3ccccc32)n1 | -5.3 | 0.6 | 1.7 | 20.9 | 20.0 | nt | nt
O=C(OCc1ccc([N+](=O)[O-])cc1)c1ccc(N2CCCC2)c([N+](=O)[O-])c1 | -1.7 | 0.8 | 2.1 | 16.0 | -4.4 | nt | nt
COc1ccc(OC)c(NC(=S)Nc2ccccc2)c1 | -2.3 | nt | 0.5 | 9.3 | nt | nt | nt
CCN(CC)C(=O)CSc1ccc(C(F)(F)F)cc1[N+](=O)[O-] | -5.6 | -0.2 | -0.2 | -3.1 | -1.5 | nt | nt
CCn1c(=N)n(CC(=O)C(C)(C)C)c2ccccc21 | -6.5 | 0.5 | -0.6 | 30.0 | 27.4 | nt | nt
COCCCn1c(SCC(=O)Nc2ccc(C)cc2)nc2ccccc2c1=O | -6.7 | 1.4 | 1.7 | 10.6 | 4.5 | nt | nt
O=C(c1ccoc1)N1CCCC(N2CCN(c3cccc(Cl)c3)CC2)C1 (stereo unspecified) | 2.1 | nt | 0.7 | 7.1 | nt | nt | nt
CCCOc1ccc(/C=N/Nc2ccccc2[N+](=O)[O-])c(O)c1 | 55.7* | 1.0 | 12.9 | -1.6 | -8.7 | 59.7 | -0.734
Cc1cccc(Nc2nc(N)c([N+](=O)[O-])c(N3CCCC(C)C3)n2)c1 (stereo unspecified) | 62.0* | 2.3 | 23.4 | 2.4 | 20.1 | 90.8* | 1.46 | AML12 tox conf=74.4*
COc1cccc(-c2cn(-c3cccc(C(F)(F)F)c3)c(=S)[nH]2)c1 | 59.3* | nt | -0.7 | -2.0 | nt | 2.2 | 0.353
Cc1ccc(C)c(NC(=O)Cn2cc(C(=O)C3CC3)c3ccccc32)c1 | 75.2* | nt | 1.8 | -13.7 | nt | 93.7* | -0.527 | AML12 tox conf=18.9
CCN1CCN(S(=O)(=O)c2ccc3ccccc3c2)CC1 | -1.7 | 0.1 | 0.4 | 7.1 | 34.9 | nt | nt
COc1ccccc1CN1C[C@@H]2C[C@@H](c3cccc(C)c3)N3CCC[C@@]23C1=O | -19.3 | 0.5 | 0.1 | 16.2 | 7.3 | nt | nt
